ChEMBL document CHEMBL1932977, “Synthesis of pyrazolo[3,4-b]pyridines under microwave irradiation in multi-component reactions and their antitumor and antimicrobial activities - Part 1” (Eur J Med Chem, 2012)
Values after ≈ are worked out from the molar mass of the structure shown. Active and inactive are the calls of the source. The calls are words filed in the database; no cut-off is given here.

Key:
Penicillium expansum = test: Antifungal activity against Penicillium expansum at 10 mg/ml after 24 hrs by cut-plug method; format: functional
Outline: (§1)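 Cut-plug agar diffusion. Bacteria grown on nutrient agar and fungi on Sabouraud agar slopes, strains from a university culture collection. Plates seeded with 1 ml of diluted inoculum (10⁷ CFU/ml) spread after solidification. Wells cut and filled with compound in DMSO at 10 mg/ml. Plates incubated at 30 °C for 24 h, then inhibition-zone diameters (mm) measured.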

Enterobacter cloacae = test: Antibacterial activity against Enterobacter cloacae at 10 mg/ml after 24 hrs by cut-plug method; format: functional; outline: as §1
Bacillus = test: Antibacterial activity against Bacillus at 10 mg/ml after 24 hrs by cut-plug method; format: functional; outline: as §1
Escherichia coli = test: Antibacterial activity against Escherichia coli at 10 mg/ml after 24 hrs by cut-plug method; format: functional; outline: as §1
Fusarium oxysporum = test: Antifungal activity against Fusarium oxysporum at 10 mg/ml after 24 hrs by cut-plug method; format: functional; outline: as §1
HepG2 = test: Cytotoxicity against human HepG2 by sulforhodamie B colorimetric assay; format: functional, cell-based
Outline: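 HEPG2 human liver cancer cells, compound-treated against untreated control. Read by SRB: TCA-fixed cultures stained 30 min with 0.4% w/v SRB in 1% acetic acid, bound dye extracted with 10 mM Tris, optical density read on a plate reader. Surviving fraction as percent growth. IC50 estimated by probit regression.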

Serratia = test: Antibacterial activity against Serratia at 10 mg/ml after 24 hrs by cut-plug method; format: functional; outline: as §1
[1] = Homo sapiens, HepG2, read-out: IC50

| Compound | diameter of the inhibition zone (DIZ) (Penicillium expansum) | diameter of the inhibition zone (DIZ) (Enterobacter cloacae) | diameter of the inhibition zone (DIZ) (Bacillus) | diameter of the inhibition zone (DIZ) (Escherichia coli) | diameter of the inhibition zone (DIZ) (Fusarium oxysporum) | IC50 (HepG2; [1]) [µg/mL] | diameter of the inhibition zone (DIZ) (Serratia) | IC50 (HepG2; hepg2) |
| --- | --- | --- | --- | --- | --- | --- | --- | --- |
| O=C(O)c1cc(-c2ccc(O)cc2)c2c(-c3cccnc3)nn(-c3ccccc3)c2n1 | inactive | inactive | inactive | inactive | – | – | – | – |
| O=C(O)c1cc(-c2ccccc2)c2c(-c3cccnc3)nn(-c3ccccc3)c2n1 | inactive | inactive | inactive | inactive | inactive | – | – | – |
| COc1ccc(-c2c(C#N)c(-c3ccc(C)cc3)nc3c2c(-c2cccnc2)nn3-c2ccccc2)cc1 | inactive | inactive | inactive | – | inactive | 4.34 (≈ 8.79 µM) | – | – |
| COc1ccc(-c2c(C#N)c(-c3ccc(F)cc3)nc3c2c(-c2cccnc2)nn3-c2ccccc2)cc1 | inactive | inactive | inactive | inactive | inactive | 3.43 (≈ 6.89 µM) | – | – |
| CN(C)c1ccc(-c2cc(C(=O)O)nc3c2c(-c2cccnc2)nn3-c2ccccc2)cc1 | inactive | – | inactive | inactive | – | – | – | – |
| COc1ccc(-c2cc(C(=O)O)nc3c2c(-c2cccnc2)nn3-c2ccccc2)cc1 | inactive | – | – | – | – | – | – | – |
| COc1ccc(-c2c(C#N)c(-c3ccc([N+](=O)[O-])cc3)nc3c2c(-c2cccnc2)nn3-c2ccccc2)cc1 | – | inactive | inactive | – | inactive | 13.5 (≈ 25.7 µM) | inactive | – |
| O=C(O)c1cc(-c2ccc(Br)cc2)c2c(-c3cccnc3)nn(-c3ccccc3)c2n1 | inactive | inactive | inactive | inactive | inactive | – | – | – |
| COc1ccc(-c2c(C#N)c(-c3ccccc3)nc3c2c(-c2cccnc2)nn3-c2ccccc2)cc1 | inactive | inactive | inactive | inactive | inactive | – | inactive | Not Active |
| COc1cccc2c1C(=O)c1c(O)c3c(c(O)c1C2=O)C[C@@](O)(C(=O)CO)C[C@@H]3O[C@H]1C[C@H](N)[C@H](O)[C@H](C)O1 [DOXORUBICIN] | – | – | – | – | – | 3.73 (≈ 6.86 µM) | – | – |
| COc1ccc(-c2c(C#N)c(-c3ccc(Cl)cc3)nc3c2c(-c2cccnc2)nn3-c2ccccc2)cc1 | inactive | inactive | inactive | inactive | inactive | 4 (≈ 7.78 µM) | inactive | – |
| COc1ccc(-c2c(C#N)c(-c3cccnc3)nc3c2c(-c2cccnc2)nn3-c2ccccc2)cc1 | inactive | inactive | – | inactive | inactive | 3.73 (≈ 7.76 µM) | inactive | – |
| CCN(CC)c1ccc(-c2cc(C(=O)O)nc3c2c(-c2cccnc2)nn3-c2ccccc2)cc1 | inactive | inactive | inactive | inactive | – | – | inactive | – |
